Test results as given in ChEMBL document CHEMBL1153904, “FR290581, a novel sordarin derivative: synthesis and antifungal activity” (Bioorg Med Chem Lett, 2009).
Values after ≈ are worked out from the molar mass of the structure shown.

What was measured:
[1] = system: Candida albicans; experiment: Antifungal activity against Candida albicans FP633 in po dosed ICR mouse candidiasis model treated after 1 hr post infection for 4 days; assay type: functional
How it was run: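 ED50 (mg/kg) determined in a mouse systemic candidiasis model, with compound given orally.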

[2] = system: Candida albicans; experiment: Antifungal activity against Candida albicans ATCC 90028; assay type: functional
[3] = system: Candida albicans; experiment: Antifungal activity against fluconazole-resistant Candida albicans 22009; assay type: functional
[4] = system: Candida tropicalis; experiment: Antifungal activity against Candida tropicalis 21005; assay type: functional
How it was run: (§1)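 Read-out is the minimum inhibitory concentration, in µg/mL.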

[5] = system: Candida parapsilosis; experiment: Antifungal activity against Candida parapsilosis ATCC 22019; assay type: functional; details: Lodderomyces parapsilosis; how it was run: as §1
[6] = Half life in mouse at 2 mg/kg, po; assay type: ADME, organism-based; set-up: dose 2 mg/kg, route oral; details: in vivo
How it was run: (§2)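 Mice received a single oral dose of 2 mg/kg. Cmax is reported in µg/mL and half-life in hours.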

[7] = system: Aspergillus fumigatus; experiment: Antifungal activity against Aspergillus fumigatus ATCC 204305; assay type: functional; how it was run: as §1
[8] = system: Candida albicans; experiment: Antifungal activity against Candida albicans […] in ICR mouse serum drug administered po twice a day; assay type: functional
How it was run: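 MIC measured in mouse serum, in µg/mL.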

[9] = system: Cryptococcus neoformans; experiment: Antifungal activity against Cryptococcus neoformans TIMM 0354; assay type: functional; how it was run: as §1
[10] = Cmax in mouse at 2 mg/kg, po; assay type: ADME, organism-based; set-up: dose 2 mg/kg, route oral; details: in vivo; how it was run: as §2
[11] = system: Candida albicans; experiment: Antifungal activity against Candida albicans FP633 in po dosed ICR mouse assessed as kidney burden per gram of tissue at 20 mg/kg, po after 24 hrs of inoculation; assay type: functional
How it was run: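 Mouse systemic C. albicans infection, oral dosing, n = 5 per group. Kidney fungal burden was read as log cfu per g kidney at 24 h after inoculation and expressed as the change relative to the 0 h control. Significance was tested against the 0 h control by Dunnett comparison.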

[12] = system: Nakaseomyces glabratus; experiment: Antifungal activity against Candida glabrata ATCC 90030; assay type: functional; how it was run: as §1

| SMILES | ED50 [1] [mg/kg] | MIC [2] [µg/mL] | MIC [3] [µg/mL] | MIC [4] [µg/mL] | MIC [5] [µg/mL] | half-life [6] [h] | MIC [7] [µg/mL] | MIC [8] [µg/mL] | MIC [9] [µg/mL] | Cmax [10] [ng/mL] | deltalog10CFU [11] | MIC [12] [µg/mL] |
| --- | --- | --- | --- | --- | --- | --- | --- | --- | --- | --- | --- | --- |
| CCCC[C@@H]1C[C@H](C23C[C@@H]4[C@H](C)CC[C@H]4[C@@]4(C=O)CC2C=C(C(C)C)[C@@]34C(=O)O)O[C@H]1CN1CCC(N2C[C@@H](C)O[C@@H](C)C2)CC1 | 2 | 0.5 (≈ 0.783 µM) | 0.5 (≈ 0.783 µM) | 0.5 (≈ 0.783 µM) | 8 (≈ 12.5 µM) | 3.4 | 128 (≈ 200 µM) | 0.25 (≈ 0.391 µM) | 4 (≈ 6.26 µM) | 1000 | -1.09 | 1 (≈ 1.57 µM) |
| OC(Cn1cncn1)(Cn1cncn1)c1ccc(F)cc1F [FLUCONAZOLE] | – | 0.125 (≈ 0.408 µM) | 128 (≈ 418 µM) | 0.25 (≈ 0.816 µM) | 1 (≈ 3.27 µM) | – | > 128 | – | 0.25 (≈ 0.816 µM) | – | -0.19 | 16 (≈ 52.2 µM) |
| CO[C@H]1[C@@H](O)[C@H](O)[C@H](OC[C@@]23C[C@@H]4[C@H](C)CC[C@H]4[C@@]4(C=O)CC2C=C(C(C)C)[C@@]34C(=O)O)O[C@@H]1C [SORDARIN] | > 40 | 32 (≈ 65 µM) | 64 (≈ 130 µM) | 64 (≈ 130 µM) | > 128 | 0.33 | > 128 | 32 (≈ 65 µM) | > 128 | 20 | – | 64 (≈ 130 µM) |
